The values that follow come from ChEMBL document CHEMBL1255259, “Phosphorothioate-modified oligodeoxynucleotides inhibit human cytomegalovirus replication by blocking virus entry” (Antimicrob Agents Chemother, 2008).

Active and inactive are the calls of the source. The rule behind the calls is not given here.

The nature of data set [1]: Cytotoxicity against HELF assessed as cell viability after 6 days by MTT assay. Format: cell-based. Conditions: human, HELF cells. The gist of the method:
(§1)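 HELF exposed to rising ODN concentrations (up to 10 μM) for 6 days; viable cells measured by MTT. CC50 taken as concentration that cuts viability to 50%.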

The subject of data set [2] is Human alphaherpesvirus 1. The experiment in a line: Antimicrobial activity against Human herpesvirus 1 infected in compound pretreated HELF assessed as inhibition of viral replication at 0.1 uM. Format: functional, organism-based. The gist of the method:
(§2)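 HELF pretreated with ODN (0.1 or 1 μM) 1 h before infection with a clinical HSV-1 isolate at MOI 0.1; ODN kept in medium after 2 h adsorption. Harvest at 48 h p.i., sonication, plaque titration on Vero cells. Means ± SD of three independent experiments.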

The test system of data set [3] is Human alphaherpesvirus 1. The experiment in a line: Antimicrobial activity against Human herpesvirus 1 infected in compound pretreated HELF assessed as inhibition of viral replication at 1 uM. Format: functional, organism-based. Put shortly:
as §2

A further data set concerns unidentified adenovirus. The data set is described as follows: Antimicrobial activity against unidentified adenovirus infected in compound pretreated HELF assessed as inhibition of viral replication. Type of data set: functional, organism-based. Put shortly: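 HELF pretreated 1 h with ODN (0.1 or 1 μM), infected with an adenovirus clinical isolate (MOI 1); ODN kept after 2 h adsorption. Harvest at 4 days p.i., sonication, plaque titration on HELF. Means ± SD, three experiments.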

Data set [4] deals with Vesicular stomatitis Indiana virus. The data set is described as follows: Antimicrobial activity against Vesicular stomatitis Indiana virus infected in compound pretreated HELF assessed as inhibition of viral replication. Format: functional, organism-based. Put shortly:
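HELFs exposed to ODN (0.1 or 1 μM) for 1 h, then infected with VSV serotype Indiana at MOI 1 (2 h adsorption, 37°C). ODN kept in the medium until 48 h p.i. Cells and supernatants were pooled, sonicated and titrated by plaque assay on HELFs. Data are means ± standard deviations of three independent experiments, duplicate wells.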

Data set [5] has as its system Human betaherpesvirus 5. The data set is described as follows: Antimicrobial activity against Human cytomegalovirus AD169 infected in compound pretreated HELF measured as immediate early 1 mRNA level by RT-PCR. Format: functional, organism-based.
In data set [6] the test system is Human betaherpesvirus 5. The data set is described as follows: Antimicrobial activity against Human cytomegalovirus AD169 infected in compound pretreated HELF measured as immediate early 2 mRNA level by RT-PCR. Type of data set: functional, organism-based.
Data set [7] has as its system Human betaherpesvirus 5. The experiment in a line: Antimicrobial activity against Human cytomegalovirus AD169 infected in HELF assessed as inhibition of viral replication at 0.1 uM measured after 6 days post-infection. Format: functional, organism-based.
For data set [8], the system named is Human betaherpesvirus 5. The experiment in a line: Antimicrobial activity against Human cytomegalovirus AD169 infected in HELF assessed as inhibition of viral replication at 1 uM measured after 6 days post-infection. Type of data set: functional, organism-based.
The test system of data set [9] is Human betaherpesvirus 5. The experiment in a line: Antimicrobial activity against 0.1 uM compound pretreated Human cytomegalovirus AD169 infected in HELF assessed as reduction in viral titer at 4 degC. Type of data set: functional, organism-based. Put shortly:
(§3)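 HCMV AD169 (10^4 PFU) incubated with ODN at 0.1 μM at 4 or 37°C for various times; samples then diluted to bring ODN below an antivirally active level; residual infectivity titrated by plaque assay on HELF. Means ± SD of three independent experiments.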

The test system of data set [10] is Human betaherpesvirus 5. The experiment in a line: Antimicrobial activity against 0.1 uM compound pretreated Human cytomegalovirus AD169 infected in HELF assessed as reduction in viral titer 37 degC. Format: functional, organism-based. Put shortly:
as §3

The test system of data set [11] is Human betaherpesvirus 5. The data set is described as follows: Antimicrobial activity against Human cytomegalovirus AD169 infected in 0.1 uM compound pretreated HELF assessed as inhibition of viral replication measured after 6 days post-infection. Type of data set: functional, organism-based. Put shortly: (§4)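 HELF pretreated with ODN 1 h before infection with HCMV AD169 (MOI 1); ODN kept in medium after 2 h adsorption at 37°C. At 6 days p.i., cells plus supernatants sonicated and titrated by plaque assay on HELF; plaques counted microscopically, expressed as PFU/ml (log10) or % of control. IC50/IC90 by linear regression; duplicate wells, three independent experiments, means ± SD.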

Data set [12] has as its system Human betaherpesvirus 5. The experiment in a line: Antimicrobial activity against Human cytomegalovirus AD169 infected in 1 uM compound pretreated HELF assessed as inhibition of viral replication measured after 6 days post-infection. Type of data set: functional, organism-based. The gist of the method:
as §4

Data set [13] deals with Human betaherpesvirus 5. The data set is described as follows: Antimicrobial activity against Human cytomegalovirus AD169 infected in compound pretreated HELF assessed as inhibition of viral replication measured after 6 days post-infection. Type of data set: functional, organism-based. Conditions: Human betaherpesvirus 5, AD169, HELF. Put shortly:
as §4

The nature of data set [14]: Cytotoxicity against HELF assessed as cell viability by MTT assay after 6 days at <=10 uM. Conditions: human, 144 h. Format: cell-based. Put shortly: as §1

Broadly, the CC50 is the concentration at which the toxic effect on the cells reaches its halfway point. A word on the IC50: it is the concentration needed to halve the response being measured. What is called IC90 is the concentration at which the effect reaches the 90% level. On to `Cc1cn([C@H]2C[C@H](OP(O)(O)=S)[C@@H](COP(O)(=S)O[C@H]3C[C@H](n4cc(C)c(=O)[nH]c4=O)O[C@@H]3COP(O)(=S)O[C@H]3C[C@H](n4cc(C)c(=O)[nH]c4=O)O[C@@H]3COP(O)(=S)O[C@H]3C[C@H](n4cc(C)c(=O)[nH]c4=O)O[C@@H]3COP(O)(=S)O[C@H]3[C@@H](O)[C@H](n4cnc5c(=O)[nH]c(N)nc54)O[C@@H]3COP(O)(=S)O[C@H]3[C@@H](O)[C@H](n4ccc(N)nc4=O)O[C@@H]3COP(O)(=S)O[C@H]3C[C@H](n4cc(C)c(=O)[nH]c4=O)O[C@@H]3COP(O)(=S)O[C@H]3[C@@H](O)[C@H](n4cnc5c(=O)[nH]c(N)nc54)O[C@@H]3COP(O)(=S)O[C@H]3[C@@H](O)[C@H](n4cnc5c(=O)[nH]c(N)nc54)O[C@@H]3COP(O)(=S)O[C@H]3[C@@H](O)[C@H](n4ccc(N)nc4=O)O[C@@H]3COP(O)(=S)O[C@H]3C[C@H](n4cc(C)c(=O)[nH]c4=O)O[C@@H]3COP(O)(=S)O[C@H]3C[C@H](n4cc(C)c(=O)[nH]c4=O)O[C@@H]3COP(O)(=S)O[C@H]3C[C@H](n4cc(C)c(=O)[nH]c4=O)O[C@@H]3COP(O)(=S)O[C@H]3C[C@H](n4cc(C)c(=O)[nH]c4=O)O[C@@H]3COP(O)(=S)O[C@H]3C[C@H](n4cc(C)c(=O)[nH]c4=O)O[C@@H]3COP(O)(=S)O[C@H]3[C@@H](O)[C@H](n4cnc5c(=O)[nH]c(N)nc54)O[C@@H]3COP(O)(=S)O[C@H]3[C@@H](O)[C@H](n4ccc(N)nc4=O)O[C@@H]3COP(O)(=S)O[C@H]3C[C@H](n4cc(C)c(=O)[nH]c4=O)O[C@@H]3COP(O)(=S)O[C@H]3[C@@H](O)[C@H](n4cnc5c(=O)[nH]c(N)nc54)O[C@@H]3COP(O)(=S)O[C@H]3[C@@H](O)[C@H](n4ccc(N)nc4=O)O[C@@H]3COP(O)(=S)O[C@H]3C[C@H](n4cc(C)c(=O)[nH]c4=O)O[C@@H]3CO)O2)c(=O)[nH]c1=O` (stereo partly specified), for which, in [1], the CC50 at 144 h was > 10 µM. Also, the inhibition entry (with Human alphaherpesvirus 1 [2]; in the data set on Human alphaherpesvirus 1 [3]; in the data set on unidentified adenovirus; in [4]; in the data set on Human betaherpesvirus 5 [7]; in the data set on Human betaherpesvirus 5 [8]) was “inactive” in each case. For the same compound, the inhibition result with Human betaherpesvirus 5 [9] and with Human betaherpesvirus 5 [10] was “inactive” in each case. Also, the inhibition entry in the data set with Human betaherpesvirus 5 [5], in the data set on Human betaherpesvirus 5 [6], in the data set with Human betaherpesvirus 5 [11] and in the data set with Human betaherpesvirus 5 [12] was “Active” throughout. In addition, in the data set with Human betaherpesvirus 5 [13], the half-maximal inhibitory concentration (IC50) is 25 nM. Moreover, the IC90 in the data set on Human betaherpesvirus 5 [13] was 65 nM. In [14], the Activity result is listed as “Non-toxic”.
